Measurements pooled from the literature.
Lines come from different studies, so protocols differ.
Target: MAP kinase-activated protein kinase 2 (MAPKAPK2, Homo sapiens, UniProt P49137)

SMILES | assay | conditions | quantity | result
Cc1c(NC(=O)c2cc(C(N)=O)nc3cc(F)ccc23)c(C(F)(F)F)nn1Cc1ccc(C#N)cc1 | cell-free assay, competition with immobilised ligand | 1 µM | remaining binding | 97%
COc1cc(Nc2cnc(C#N)c(O[C@H](C)CN(C)C)n2)ncc1-c1cnn(C)c1 | enzyme activity, inhibitor, radiometric | 1 µM | remaining activity | 112%
CCS(=O)(=O)c1cc2cc(C[C@](O)(CC(C)(C)c3ccc(F)cc3C(N)=O)C(F)(F)F)[nH]c2cn1 | cell-free assay, competition with immobilised ligand | 1 µM | remaining binding | 100%
O=C(Nc1cnn(-c2csc(C(=O)NC3COC3)c2)c1)Nc1ccccc1Cl | enzyme activity, inhibitor | 5 µM | remaining activity | 97.1%
CNC(=O)c1cc(Oc2ccc(NC(=O)Nc3ccc(Cl)c(C(F)(F)F)c3)cc2)ccn1 | enzyme activity, inhibitor | 0.3 µM | inhibition | 4%
Nc1nc(NC2CCCCC2)sc1C(=O)c1ccccc1 | enzyme activity, inhibitor | 10 µM | remaining activity | 96%
Cn1c(=O)n(-c2ccc(C(C)(C)C#N)cc2)c2c3cc(-c4cnc5ccccc5c4)ccc3ncc21 | enzyme activity, inhibitor | 10 µM | remaining activity | 99%
Clc1ccc(Nc2nnc(Cc3ccncc3)c3ccccc23)cc1 | cell-free assay | 0.5 µM | remaining signal | 98.8%
FC(F)(F)Oc1cccc(-c2cnc3ccc(-c4ccncc4)nn23)c1 | enzyme activity, inhibitor, radiometric | 5 µM | activity vs control | 96%
CC(C)(C)c1nc2c(s1)c1nc(N)ncc1c1ccc(NS(=O)(=O)c3c(F)cccc3F)c(F)c12 | enzyme activity, inhibitor, radiometric | 1 µM | remaining activity | 69%
Cc1ccc(Nc2nccc(N(C)c3ccc4c(C)n(C)nc4c3)n2)cc1S(N)(=O)=O | enzyme activity, inhibitor | 10 µM | inhibition | 11%
CNc1cccc2cc(C(=O)Nc3ccc(C(=O)O)cc3)c(=O)[nH]c12 | enzyme activity, inhibitor | 10 µM | inhibition | 11%
CCN(CC)CCNC(=O)c1c(C)[nH]c(/C=C2\C(=O)Nc3ccc(F)cc32)c1C | enzyme activity, inhibitor | 10 µM | inhibition | 15%
c1ccc(N2CCN(Cc3nc4ccccc4[nH]3)CC2)nc1 | binding, competition with immobilised ligand | 1 µM | remaining binding | 100%
CN(C)C1CCN(CC#Cc2nn(C3CCCC3)c3nc(NCc4ccccc4)ncc23)C1 (stereo not shown) | enzyme activity, inhibitor, FRET | 1 µM | inhibition | -2%
Cn1nc(C(=O)NCc2ccc(C(=O)O)cc2)cc1-c1ccc2[nH]ccc2c1 | cell-free assay, competition with immobilised ligand | 0.1 µM | remaining binding | 55%
CC(C)c1ccc(NC(=O)c2cccs2)c(-c2nc3ccccc3[nH]c2=O)c1 | enzyme activity, inhibitor | 1 µM | activity vs control | 103%

SMILES | assay | conditions | quantity | result
CC(C)(C)C(=O)c1sc(NC2CCCCC2)nc1N | enzyme activity, inhibitor | 10 µM | remaining activity | 102%
C=CC(=O)Nc1cc(Nc2nccc(Nc3cc(Cl)c(F)cc3C(C)(C)O)n2)c(OC)cc1N1CC[C@@H](N(C)C)C1 | enzyme activity, inhibitor | 1 µM | inhibition | 4%
O=C1CCc2cc(Nc3cc(OC4CCOCC4)c([N+](=O)[O-])cc3Cl)ccc2N1 | cell-free assay, competition with immobilised ligand | 1 µM | remaining binding | 99%
Nc1ncnc2occ(-c3ccc(NC(=O)Nc4cc(C(F)(F)F)ccc4F)cc3)c12 | cell-free assay, inhibitor | 20 µM | remaining signal | 86%
Cc1ccc(C(=O)Nc2ccc(CN3CCN(C)CC3)c(C(F)(F)F)c2)cc1C#Cc1cnc2cccnn12 | enzyme activity, inhibitor | 23.5 nM | remaining activity | 100%
CCC(=N\O)/C(C)=C/c1ccc(F)cc1 | cell-free assay, competition with immobilised ligand | 1 µM | remaining binding | 69%
Cc1ncc([N+](=O)[O-])n1C(=NO)c1ccccc1C(F)(F)F | enzyme activity, inhibitor | 10 µM | inhibition | 21.4%
O=C1NC(=O)c2cc(Nc3ccc(F)cc3)c(Nc3ccc(F)cc3)cc21 | cell-free assay | 0.5 µM | remaining signal | 95.7%
C[C@H](NC(=O)c1cnc2n1[C@](C)(Cc1ccc(C#N)cc1)C(=O)N2c1cc(Cl)c(F)c(Cl)c1)C(=O)NC1(c2ccccn2)CC1 | cell-free assay, competition with immobilised ligand | 1 µM | remaining binding | 100%
CC(C)(O)[C@H]1CC[C@H](Nc2ccc3ncc(-c4cccc(C(F)(F)F)c4)n3n2)CC1 | enzyme activity, inhibitor | 1 µM | remaining activity | 105%
CC/C(=N\NC(=O)NCc1cccc(O)c1)c1ccc(O)c(C)c1O | enzyme activity, inhibitor | 0.1 µM | inhibition | -0.7%
CN1CC(Oc2cnc(C#N)cc2-c2ccn3nc(NC(=O)C4CC4)cc3c2)C1 | enzyme activity, inhibitor | 1 µM | inhibition | -21%
CCc1ccccc1C(=O)Nc1n[nH]c2c(C)c(F)c(C3C(C#N)=C(C)N(C)C(C)=C3C#N)cc12 | cell-free assay, competition with immobilised ligand | 1 µM | remaining binding | 100%
Cc1cc(NC(=O)c2cccc3cc(-c4cccc5[nH]nc(N)c45)ccc23)ccc1F | enzyme activity, inhibitor | 0.1 µM | activity vs control | 95%
COc1cc2ncnc(Nc3ccc(Oc4ccccc4)c(C)c3C)c2cc1OC | enzyme activity, inhibitor | 1 µM | inhibition | -17%
Cc1ccc(NC(=O)c2ccc(CN3CCN(C)CC3)cc2)cc1Nc1nc(-c2cccnc2)cs1 | cell-free assay | 0.5 µM | remaining signal | 102%
CS(=O)(=O)Nc1cccc(-c2csc(NC(=O)CSc3nc4nccnc4c(=O)n3CCc3ccccc3)n2)c1 | enzyme activity, inhibitor | 10 µM | inhibition | 1%
